Calls of active or inactive are those of the source. The calls are words filed in the database; no cut-off is given here.
Assays:
[1] = Cytotoxicity against rat PC12 cells at 0.01 to 100 uM after 24 hrs by MTT assay; type: cell-based; conditions: pc-12, 24 h
How it was run: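 PC12 cells kept in RPMI-1640 with 10% heat-inactivated FBS and 1% penicillin-streptomycin at 37°C, 5% CO2. Seeded 1×10^4 cells/well, exposed to compound (0.01-100 μM) for 24 h. MTT (2.0 mg/ml) added for 4 h at 37°C, formazan dissolved in DMSO, read at 570/630 nm. Viability given as percent of control cultures.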

PC-12 = experiment: Neuroprotective activity against amyloid beta (1 to 42)-induced cytotoxicity in rat PC12 cells at 0.01 to 100 uM pretreated for 24 hrs followed by addition of 25 uM amyloid beta (1 to 42) by MTT assay; type: functional, cell-based
How it was run: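 PC12 cells (RPMI-1640, 10% heat-inactivated FBS, 37°C, 5% CO2) pre-incubated with compound (0.01-100 μM) in serum-free medium for 24 h, then given 25 µM Aβ1-42. Untreated control lacked Aβ. Selegiline served as positive control. MTT 2.0 mg/ml for 4 h at 37°C, DMSO solubilization, 570/630 nm read. Mean percent viable cells versus untreated, mean ± SE, n=5.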

[2] = tested on: Radical scavenging activity; experiment: Antioxidant activity assessed as DPPH free radical scavenging activity; type: functional
[3] = Neuroprotective activity against amyloid beta (1 to 42)-induced cytotoxicity in rat PC12 cells at 100 uM pretreated for 24 hrs followed by addition of 25 uM amyloid beta (1 to 42) by MTT assay; type: functional, PC-12
How it was run: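 PC12 cells in RPMI-1640/10% heat-inactivated FBS, 37°C, 5% CO2, seeded 1×10^4 cells/well. Compound pre-incubation 24 h in serum-free medium, then 25 µM Aβ1-42 added; selegiline as positive control. MTT 2.0 mg/ml, 4 h at 37°C, formazan dissolved in DMSO, read 570/630 nm. Viability as % of untreated cells, mean ± SE, n=5.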

| Compound | Activity [1] | Activity (PC-12) | IC50 [2] | Activity [3] |
| --- | --- | --- | --- | --- |
| CN(C)c1ccc(/C=C/C(=O)/C=C/c2ccc(N(C)C)cc2[N+](=O)[O-])c([N+](=O)[O-])c1 | Non-toxic | Active | > 50 µM | – |
| O=C(/C=C/c1ccc(N2CCCC2)cc1)C1CCc2ccccc2C1=O (configuration not stated) | Non-toxic | inactive | 27.9 µM | – |
| O=C1/C(=C/c2ccc(N3CCCC3)cc2)CCc2ccccc21 | Non-toxic | inactive | 29.2 µM | – |
| O=C1/C(=C\c2ccc(N3CCCC3)cc2)CCC/C1=C\c1ccc(N2CCCC2)cc1 | Non-toxic | inactive | 31.3 µM | – |
| CN(C)c1ccc(/C=C/C(=O)C2CCc3ccccc3C2=O)c([N+](=O)[O-])c1 (configuration not stated) | Non-toxic | Active | 49.1 µM | – |
| O=C1O[C@H]([C@@H](O)CO)C(O)=C1O [ASCORBIC ACID] | – | – | 19.4 µM | – |
| CCOC(OCC)c1ccc(/C=C2\CN(Cc3ccccc3)C/C(=C\c3ccc(C(OCC)OCC)cc3)C2=O)cc1 | Non-toxic | inactive | 28.2 µM | – |
| C#CCN(C)[C@H](C)Cc1ccccc1 | – | Active | – | – |
| CN1C/C(=C/c2ccc(N3CCCC3)cc2)C(=O)/C(=C/c2ccc(N3CCCC3)cc2)C1 | Non-toxic | inactive | 43.3 µM | – |
| O=C1/C(=C/c2ccc(N3CCCC3)cc2)Cc2ccccc21 | Non-toxic | inactive | > 50 µM | – |
| CN(C)c1ccc(/C=C2/CN(Cc3ccccc3)C/C(=C\c3ccc(N(C)C)cc3[N+](=O)[O-])C2=O)c([N+](=O)[O-])c1 | Non-toxic | Active | > 50 µM | – |
| CN(C)c1ccc(/C=C2\CC/C(=C\c3ccc(N(C)C)cc3[N+](=O)[O-])C2=O)c([N+](=O)[O-])c1 | Non-toxic | Active | 47.8 µM | – |
| O=C1/C(=C\c2ccc(N3CCCC3)cc2)COC/C1=C\c1ccc(N2CCCC2)cc1 | Non-toxic | inactive | > 50 µM | – |
| CN(C)c1ccc(/C=C2\Cc3ccccc3C2=O)c([N+](=O)[O-])c1 | Non-toxic | Active | > 50 µM | – |
| CN(C)c1ccc(/C=C2/CCC/C(=C\c3ccc(N(C)C)cc3[N+](=O)[O-])C2=O)c([N+](=O)[O-])c1 | Non-toxic | Active | 32.5 µM | – |
| CCOC(OCC)c1ccc(/C=C2\CCc3ccccc3C2=O)cc1 | Non-toxic | inactive | 39.5 µM | – |

| Compound | Activity [1] | Activity (PC-12) | IC50 [2] | Activity [3] |
| --- | --- | --- | --- | --- |
| CN(C)c1ccc(/C=C2/CNC/C(=C\c3ccc(N(C)C)cc3[N+](=O)[O-])C2=O)c([N+](=O)[O-])c1 | Non-toxic | Active | 25.7 µM | <=87% |
| O=C1/C(=C/c2ccc(N3CCCC3)cc2)CC/C1=C\c1ccc(N2CCCC2)cc1 | Non-toxic | inactive | > 50 µM | – |
| CCOC(OCC)c1ccc(/C=C2\CCC/C(=C\c3ccc(C(OCC)OCC)cc3)C2=O)cc1 | Non-toxic | Active | 20.1 µM | <=87% |
| CCOC(OCC)c1ccc(/C=C/C(=O)C2CCc3ccccc3C2=O)cc1 (configuration not stated) | Non-toxic | inactive | > 50 µM | – |
| CN(C)c1ccc(/C=C2\CCc3ccccc3C2=O)c([N+](=O)[O-])c1 | Non-toxic | Active | 23 µM | <=87% |
| CN1C/C(=C/c2ccc(N(C)C)cc2[N+](=O)[O-])C(=O)/C(=C/c2ccc(N(C)C)cc2[N+](=O)[O-])C1 | Non-toxic | Active | 18.4 µM | <=87% |
| O=C1/C(=C\c2ccc(N3CCCC3)cc2)CNC/C1=C\c1ccc(N2CCCC2)cc1 | Non-toxic | inactive | 26.9 µM | – |
| CN(C)c1ccc(/C=C2/COC/C(=C\c3ccc(N(C)C)cc3[N+](=O)[O-])C2=O)c([N+](=O)[O-])c1 | Non-toxic | Active | 29.2 µM | – |
| CCOC(OCC)c1ccc(/C=C/C(=O)/C=C/c2ccc(C(OCC)OCC)cc2)cc1 | Non-toxic | inactive | > 50 µM | – |
| CCOC(OCC)c1ccc(/C=C2\Cc3ccccc3C2=O)cc1 | Non-toxic | inactive | 37.2 µM | – |
| CCOC(OCC)c1ccc(/C=C2\CC/C(=C\c3ccc(C(OCC)OCC)cc3)C2=O)cc1 | Non-toxic | inactive | – | – |
| O=C1/C(=C\c2ccc(N3CCCC3)cc2)CN(Cc2ccccc2)C/C1=C\c1ccc(N2CCCC2)cc1 | Non-toxic | inactive | > 50 µM | – |
| O=C(/C=C/c1ccc(N2CCCC2)cc1)/C=C/c1ccc(N2CCCC2)cc1 | Non-toxic | inactive | > 50 µM | – |
| CCOC(OCC)c1ccc(/C=C2\CNC/C(=C\c3ccc(C(OCC)OCC)cc3)C2=O)cc1 | Non-toxic | Active | 19.3 µM | <=87% |
| CCOC(OCC)c1ccc(/C=C2\COC/C(=C\c3ccc(C(OCC)OCC)cc3)C2=O)cc1 | Non-toxic | inactive | 29.3 µM | – |
| CCOC(OCC)c1ccc(/C=C2\CN(C)C/C(=C\c3ccc(C(OCC)OCC)cc3)C2=O)cc1 | Non-toxic | Active | 20.4 µM | <=87% |
